From ChEMBL document CHEMBL3259548, “Design, synthesis and biological evaluation of novel isoniazid derivatives with potent antitubercular activity” (Eur J Med Chem, 2014)
In brackets after ≈: the same amount, converted by molar mass.

Legend:
[1] = system: Mycobacterium tuberculosis; test: Antitubercular activity against Mycobacterium tuberculosis H37Rv ATCC 27294 by BACTEC 960 assay; format: functional
[2] = system: Vero; test: Cytotoxicity against african green monkey Vero cells after 48 hrs by MTT assay; format: cell-based; conditions: Chlorocebus sabaeus
[3] = Octanol-water partition co-efficient, log P of the compound by shake-flask method; format: physicochemical
[4] = Selectivity index, ratio of IC50 for african green monkey Vero cells to MIC for Mycobacterium tuberculosis H37Rv ATCC 27294; format: toxicity, cell-based; conditions: read-out: Selectivity Index
How it was run: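 Vero cells were seeded at ~4×10^5 cells/mL and grown 48 h at 37 °C in 5% CO2. […] MTT 0.5 mg/mL was added for 2 h and formazan dissolved in DMSO, with absorbance read at 570 nm to give IC50. SI = IC50 / H37Rv MIC (IC99).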

Structure (SMILES) | MIC [1] | other results
NNC(=O)c1ccncc1N | 9.86 µM (≈ 1.5 µg/mL) | 
CC(=O)NNC(=O)c1ccncc1 | 44.6 µM (≈ 8 µg/mL) | 
O=C(NNS(=O)(=O)c1ccc([N+](=O)[O-])cc1)c1ccncc1 | 186 µM (≈ 60 µg/mL) | 
O=C(NNS(=O)(=O)c1ccccc1)c1ccncc1 | 10.8 µM (≈ 3 µg/mL) | 
C/C(=N/NC(=O)c1ccncc1)c1cccc(CN2CCNCC2)c1O | 8.61 µM (≈ 3.04 µg/mL) | 
N/C(COc1ccc(Cl)cc1)=N\NC(=O)c1ccncc1 | 10.2 µM (≈ 3.12 µg/mL) | 
O=C(NNC(=O)c1ccncc1)c1ccncc1 | 33 µM (≈ 8 µg/mL) | 
Cc1ccccc1OC/C(N)=N/NC(=O)c1ccncc1 | 44 µM (≈ 12.5 µg/mL) | 
CCCCCCCCC(=O)NNC(=O)c1ccncc1 | 0.09 µM (≈ 0.025 µg/mL) | 
Cc1cccc(OC/C(N)=N/NC(=O)c2ccncc2)c1 | 11 µM (≈ 3.12 µg/mL) | 
Cc1ccc(OC/C(N)=N/NC(=O)c2ccncc2)cc1 | 22 µM (≈ 6.25 µg/mL) | 
N/C(COc1cccc(Cl)c1)=N\NC(=O)c1ccncc1 | 10.2 µM (≈ 3.12 µg/mL) | 
C/C(=N\NC(=O)c1ccncc1)c1cccc(CN(C)C)c1O | 2.29 µM (≈ 0.715 µg/mL) | 
CCCCN(CCCC)Cc1cccc(/C(C)=N/NC(=O)c2ccncc2)c1O | 4.43 µM (≈ 1.76 µg/mL) | 
C/C(=N\NC(=O)c1ccncc1)c1cccc(CN2CCCCC2)c1O | 4.61 µM (≈ 1.62 µg/mL) | 
C/C(=N\NC(=O)c1ccncc1)c1cccc(CN2CCCC2)c1O | 2.2 µM (≈ 0.745 µg/mL) | 
C/C(=N\NC(=O)c1ccncc1)c1cccc(CN2CCOCC2)c1O | 3.57 µM (≈ 1.27 µg/mL) | 
C/C(=N\NC(=O)c1ccncc1)c1cccc(CN(c2ccccc2)c2ccccc2)c1O | 0.56 µM (≈ 0.244 µg/mL) | 
C/C(=N\NC(=O)c1ccncc1)c1cccc(CN2CCN(C)CC2)c1O | 3.36 µM (≈ 1.23 µg/mL) | 
C/C(=N\NC(=O)c1ccncc1)c1cccc(CN(Cc2ccccc2)Cc2ccccc2)c1O | 1.3 µM (≈ 0.604 µg/mL) | 
C/C(=N\NC(=O)c1ccncc1)c1cccc(CN2CCN(c3cc4c(cc3F)c(=O)c(C(=O)O)cn4C3CC3)CC2)c1O | 1.26 µM (≈ 0.754 µg/mL) | 
CCn1cc(C(=O)O)c(=O)c2cc(F)c(N3CCN(Cc4cccc(/C(C)=N/NC(=O)c5ccncc5)c4O)C(C)C3)c(F)c21 (configuration not stated) | 0.9 µM (≈ 0.557 µg/mL) | 
C/C(=N\NC(=O)c1ccncc1)c1cccc(CN2CCN(c3ccccn3)CC2)c1O | 0.88 µM (≈ 0.379 µg/mL) | 
CCCCCCCCCCCCNNC(=O)c1ccncc1 | 0.164 µM (≈ 0.0501 µg/mL) | 

Structure (SMILES) | MIC [1] | other results
O=C(NNCc1ccco1)c1ccncc1 | 69.1 µM (≈ 15 µg/mL) | 
Nc1ccc(S(=O)(=O)NNC(=O)c2ccncc2)cc1 | 2050 µM (≈ 600 µg/mL) | 
O=C(N/N=C(\CO)C(O)C(O)C(O)CO)c1ccncc1 (configuration not stated) | 0.2 µM (≈ 0.0599 µg/mL) | 
CNC1C(OC2C(OC3C(O)C(O)C(NC(=N)N)C(O)C3NC(=N)N)OC(C)C2(O)/C=N\NC(=O)c2ccncc2)OC(CO)C(O)C1O (configuration not stated) | 0.214 µM (≈ 0.15 µg/mL) | 
Cc1cc(C(=O)NN)ccn1 | 5.2 µM (≈ 0.786 µg/mL) | 
CCc1cc(C(=O)NN)ccn1 | 21.1 µM (≈ 3.49 µg/mL) | 
CCCc1cc(C(=O)NN)ccn1 | 55.2 µM (≈ 9.89 µg/mL) | 
COc1cc(C(=O)NN)ccn1 | 153 µM (≈ 25.6 µg/mL) | 
CCOc1cc(C(=O)NN)ccn1 | 450 µM (≈ 81.5 µg/mL) | 
NNC(=O)c1ccnc(N)c1 | 14.5 µM (≈ 2.21 µg/mL) | 
CC(=O)Nc1cc(C(=O)NN)ccn1 | 2150 µM (≈ 418 µg/mL) | 
CC(=O)NCc1cc(C(=O)NN)ccn1 | 243 µM (≈ 50.6 µg/mL) | 
CCN(CC)c1cc(C(=O)NN)ccn1 | 717 µM (≈ 149 µg/mL) | 
NNC(=O)c1ccnc(Cl)c1 | 392 µM (≈ 67.3 µg/mL) | 
NNC(=O)c1ccnc(I)c1 | 254 µM (≈ 66.8 µg/mL) | 
NNC(=O)c1ccnc([N+](=O)[O-])c1 | 371 µM (≈ 67.6 µg/mL) | 
NNC(=O)c1ccnc(-c2ccccc2)c1 | 50 µM (≈ 10.7 µg/mL) | 
NNC(=O)c1ccnc(Cc2ccccc2)c1 | 38.5 µM (≈ 8.75 µg/mL) | 
C=Cc1cc(C(=O)NN)ccn1 | 35 µM (≈ 5.71 µg/mL) | 
Cc1ccc(C)n1NC(=O)c1ccncc1 | 46.5 µM (≈ 10 µg/mL) | 
CC(O)(NNC(=O)c1ccncc1)C(=O)O (configuration not stated) | 0.266 µM (≈ 0.0599 µg/mL) | 
O=C(NNC(O)C(Cl)(Cl)Cl)c1ccncc1 (configuration not stated) | 0.141 µM (≈ 0.0401 µg/mL) | 
CC(C)(C#N)NNC(=O)c1ccncc1 | 0.294 µM (≈ 0.06 µg/mL) | 
O=CNNC(=O)c1ccncc1 | 18.2 µM (≈ 3 µg/mL) | 

Structure (SMILES) | MIC [1] | other results
CCCCCC/C=N/NC(=O)c1ccncc1 | 0.129 µM (≈ 0.0301 µg/mL) | 
C/C=C/CCCCCCC/C=N/NC(=O)c1ccncc1 | 0.522 µM (≈ 0.15 µg/mL) | 
CCCCCCCCCC/C=N/NC(=O)c1ccncc1 | 1.04 µM (≈ 0.3 µg/mL) | 
CCC(CC)=NNC(=O)c1ccncc1 | 0.097 µM (≈ 0.0199 µg/mL) | 
CCCCC/C(C)=N/NC(=O)c1ccncc1 | 0.129 µM (≈ 0.0301 µg/mL) | 
CC1CCC(=NNC(=O)c2ccncc2)CC1 (configuration not stated) | 0.303 µM (≈ 0.0701 µg/mL) | 
CC(C)COc1ccc(/C=N/NC(=O)c2ccncc2)cc1 | 0.673 µM (≈ 0.2 µg/mL) | 
CC(C)CCOc1ccc(/C=N/NC(=O)c2ccncc2)cc1 | 0.161 µM (≈ 0.0501 µg/mL) | 
CCN(CC)c1ccc(/C=N/NC(=O)c2ccncc2)cc1 | 2.02 µM (≈ 0.6 µg/mL) | 
CC(=O)C/C(C)=N/NC(=O)c1ccncc1 | 3.65 µM (≈ 0.8 µg/mL) | 
O=C(N/N=C/C(O)C(O)C(O)CO)c1ccncc1 (configuration not stated) | 0.186 µM (≈ 0.0501 µg/mL) | 
CC(C)/C=N\NC(=O)c1ccncc1 | 0.523 µM (≈ 0.1 µg/mL) | 
CC(=O)Nc1ccc(/C=N\NC(=O)c2ccncc2)cc1 | 0.283 µM (≈ 0.0799 µg/mL) | 
CC(C)CNNC(=O)c1ccncc1 | 0.517 µM (≈ 0.0999 µg/mL) | 
CCC(C)NNC(=O)c1ccncc1 (configuration not stated) | 2.07 µM (≈ 0.4 µg/mL) | 
CCC(CC)NNC(=O)c1ccncc1 | 14.5 µM (≈ 3 µg/mL) | 
O=C(NNC1CCCCC1)c1ccncc1 | 22.8 µM (≈ 5 µg/mL) | 
CC1CCCC(NNC(=O)c2ccncc2)C1 (configuration not stated) | 17.1 µM (≈ 4 µg/mL) | 
CC1CCC(NNC(=O)c2ccncc2)CC1 (configuration not stated) | 21.4 µM (≈ 5 µg/mL) | 
O=Cc1cccc(/C=N/NC(=O)c2ccncc2)c1 | 0.28 µM (≈ 0.0709 µg/mL) | IC50 [2]: > 200 µM; logP [3]: 1.33; selectivity ratio [4]: > 724
O=Cc1ccc(/C=N/NC(=O)c2ccncc2)cc1 | 0.24 µM (≈ 0.0608 µg/mL) | IC50 [2]: > 200 µM; logP [3]: 1.32; selectivity ratio [4]: > 844
O=C(N/N=C/c1cccc(CO)c1)c1ccncc1 | 0.47 µM (≈ 0.12 µg/mL) | IC50 [2]: > 200 µM; logP [3]: 0.902; selectivity ratio [4]: > 425
O=C(N/N=C/c1ccc(CO)cc1)c1ccncc1 | 0.27 µM (≈ 0.0689 µg/mL) | IC50 [2]: > 200 µM; logP [3]: 0.731; selectivity ratio [4]: > 729
O=C(NN=C1CCCC1)c1ccncc1 | 0.2 µM (≈ 0.0406 µg/mL) | IC50 [2]: > 190 µM; logP [3]: 0.22; selectivity ratio [4]: > 965

Structure (SMILES) | MIC [1] | other results
O=C(NN=C1CCC(c2ccccc2)CC1)c1ccncc1 (configuration not stated) | 0.27 µM (≈ 0.0792 µg/mL) | IC50 [2]: > 200 µM; logP [3]: 1.97; selectivity ratio [4]: > 733
COC(=O)c1ccc(/C=N/NC(=O)c2ccncc2)cc1 | 1.06 µM (≈ 0.3 µg/mL) | logP [3]: 1.32
O=C(N/N=C/c1ccc(Oc2ccccc2)cc1)c1ccncc1 | 0.95 µM (≈ 0.301 µg/mL) | logP [3]: 3.7
CCCCCCCCCC(=O)NNC(=O)c1ccncc1 | 0.38 µM (≈ 0.111 µg/mL) | IC50 [2]: > 75 µM; logP [3]: 3.46; selectivity ratio [4]: > 530
CCCCCC(C)C(=O)NNC(=O)c1ccncc1 (configuration not stated) | 3.04 µM (≈ 0.801 µg/mL) | logP [3]: 2.09
O=C(NNC1CCC(c2ccccc2)CC1)c1ccncc1 (configuration not stated) | 0.44 µM (≈ 0.13 µg/mL) | IC50 [2]: > 200 µM; logP [3]: 2.83; selectivity ratio [4]: > 454
NNC(=O)c1ccnc(NN)c1 | 0.42 µM (≈ 0.0702 µg/mL) | IC50 [2]: > 200 µM; logP [3]: -0.541; selectivity ratio [4]: > 478
O=C(NNC(=O)C(O)C(O)C(O)CO)c1ccncc1 (configuration not stated) | 0.501 µM (≈ 0.143 µg/mL) | 
CCN(CC)CN(C)c1ccc(/C=N/NC(=O)c2ccncc2)cc1 | 0.236 µM (≈ 0.0801 µg/mL) | 
O=C(NNC(=O)C(O)C(OC1OC(CO)C(O)C(O)C1O)C(O)CO)c1ccncc1 (configuration not stated) | 0.346 µM (≈ 0.155 µg/mL) | 
N/C(COc1ccc([N+](=O)[O-])cc1)=N/NC(=O)c1ccncc1 | 19.8 µM (≈ 6.25 µg/mL) | 
C/C(=N/NC(=O)c1ccncc1)c1cccc(CN2CCN(Cc3ccccn3)CC2)c1O | 0.87 µM (≈ 0.387 µg/mL) | 
C/C(=N/NC(=O)c1ccncc1)c1cccc(CN2CCN(Cc3ccc(F)cn3)CC2)c1O | 2.04 µM (≈ 0.944 µg/mL) | 
NNC(=O)c1ccnc(F)c1 | 2.58 µM (≈ 0.4 µg/mL) | 
Cc1cnccc1C(=O)NN | 1320 µM (≈ 200 µg/mL) | 
NNC(=O)c1ccnc(Br)c1 | 69.4 µM (≈ 15 µg/mL) | 
C/C=N/NC(=O)c1ccncc1 | 0.245 µM (≈ 0.04 µg/mL) | 
CCN(CC)Cc1cccc(/C(C)=N\NC(=O)c2ccncc2)c1O | 3.93 µM (≈ 1.34 µg/mL) | 
CC(C)=NNC(=O)c1ccncc1 | 0.113 µM (≈ 0.02 µg/mL) | 
O=C(NN=C1CCCCC1)c1ccncc1 | 0.028 µM (≈ 0.00608 µg/mL) | 
CC(C)NNC(=O)c1ccncc1 [IPRONIAZID] | 2.23 µM (≈ 0.4 µg/mL) | 
NNC(=O)c1ccncc1 [ISONIAZID] | 0.146 µM (≈ 0.02 µg/mL) | IC50 [2]: > 200 µM; logP [3]: -0.851; selectivity ratio [4]: > 686
